Assay results taken from the EternaBench riboswitch data.

System: MS2 coat protein
Test: apparent Kd, MS2 coat protein; higher = weaker binding; RNA-MaP array; FMN 200 µM where present
Procedure, shortened: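 Each design was made on Illumina sequencing-chip clusters by stalled E. coli RNA polymerase and titrated with SNAP-549-labelled MS2 coat protein from 0.7 or 1.5 nM, doubling to 3 µM, in the absence and then the presence of constant ligand. The buffer was 100 mM Tris-HCl pH 7.5, 80 mM KCl, 4 mM MgCl2, BSA, DTT, yeast tRNA and Tween-20. The apparent Kd is the median of filtered per-cluster fits of binding curves, with green signal normalised to red-channel RNA signal and control-cluster median Fmax.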

[1] = designed as: ON switch for flavin mononucleotide, no ligand
[2] = ligand present: flavin mononucleotide, designed as: ON switch for flavin mononucleotide
[3] = designed as: OFF switch for flavin mononucleotide, no ligand
[4] = ligand present: flavin mononucleotide, designed as: OFF switch for flavin mononucleotide

| Sequence | apparent Kd [1] | apparent Kd [2] | apparent Kd [3] | apparent Kd [4] |
| --- | --- | --- | --- | --- |
| GGCGUUCGCACAGGAUAUGCAUUAGACAUGAGGAUCACCCAUGUAGGCUAAGCAGAAGGGUGGGUGUGUCUAAGGAAAUUCUUC | 172 nM | 42.4 nM |  |  |
| GGCGUUGAAGGAUAUUGAUAUCCGGACAUGAGGAUCACCCAUGUGAGACAUACUUAUAUGCGAGAAGGUCAGGCCC |  |  | 160 nM | 139 nM |
| GGCUAGUGAGGAUAUACGUGCAGUCCUCAGUCGCCAGUCGGACAUGAGGAUCACCCAUGUAGAAGGUAUCGGCA |  |  | 35.8 nM | 38.9 nM |
| GGCUGGCAGCUAGGAUAUGGGCGGUCACAUGAGGAUCACCCAUGUCAACAUCAAAACCAGAUUAACCAGAAGGAGCUGCGGAUU | 32.7 nM | 502 nM |  |  |
| GGCUGUCGGUCGGGUCAUCCACAUGAGGAUCACCCAUGUAGGAGAAGGGUCCGCCAGGCUUGUGGAUAGGAUAUCCUAGAAUGA |  |  | 5.45 nM | 5.52 nM |
| GGGACCGUACUCCUGUUGUACUCUGAGGAUAUCCGUUACGGACAUGAGGAUCACCCAUGUACGGCGGAGAAGGCAGAUCUCAUA | 6.44 nM | 5.26 nM |  |  |
| GGGAGACAUGAGGAUCACCCAUGUGAAAACGUGGCAGGAUAUGGAUGGAAACCAUACUGUCCAGAAGGGCCUUGUC | 47.4 nM | 37.8 nM |  |  |
| GGGCCCGGAGGAUAUACAUGAGGAUCACCCAUGUAUUUGGGCCCUAUUGGGCCCGGGUGUAGAAGGCCGGGUUU |  |  | 15.7 nM | 21.4 nM |
| GGGCCCGGUGUGAGGAUAUGCCCGGGUAAAUUUGGGCAGAAGGCACAUGAGGAUCACCCAUGUAAGCCGGGCCC |  |  | 13.9 nM | 13.8 nM |
| GGGCCGAAAGGCCCGCGGGCCCGGGAGGAUAUACAUGAGGAUCACCCAUGUCCGGCGAAAGCCGGGUAGAAGGCCCGGGCCCGC |  |  | 5.38 nM | 7.03 nM |
| GGGCCGCUACGCCGGCUCCACGCACAGGAUAUGCAGUUACAUGAGGAUCACCCAUGUGGCCAUGUGCAGAAGGGUGGUUCGCGA | 85.3 nM | 28.6 nM |  |  |
| GGGCUCGGUGUGAGGAUAUCGGGCUCUAAAGGGCUCGAGAAGGCACAUGAGGAUCACCCAUGUAAGUCGGGCUC |  |  | 14.8 nM | 15 nM |
| GGGCUGUCAGGAUAUCUCGGGCUCGGGUAAACUCGGGCUCGGGAGAAGGGACAUGAGGAUCACCCAUGUGGCUC |  |  | 42.1 nM | 51.5 nM |
| GGGCUGUCAGGAUAUUGAUCGUGAUCGGAAAUGAUCGUGAUCGAGAAGGGACAUGAGGAUCACCCAUGUGGCCC |  |  | 30.8 nM | 33 nM |
| GGGUACAUCGGAGGAUAUCAUGUAAAUACAUGAGGAUCACCCAUGUCGAUGGAGACAUCGGAGAUUGAGAAGGCAGAUGUACCG | 333 nM | 18.1 nM |  |  |
| GGGUACAUCGGAGGAUAUCAUGUAAAUACAUGAGGAUCACCCAUGUCGAUGGAGACAUCGGAGAUUGAGAAGGCCGAAGUACCG | 214 nM | 8.99 nM |  |  |
| GGGUACAUCGGAGGAUAUCAUGUAAAUACAUGAGGAUCACCCAUGUCGAUGGAGACAUCGGAGAUUGAGAAGGCCGAUGUUCCG | 202 nM | 9.84 nM |  |  |
| GGGUACAUCGGAGGAUAUCAUGUAAAUACAUGAGGAUCACCCAUGUCGAUGGAGACAUCGGAGAUUGAGAAGGCCGAUUUACCG | 184 nM | 8.4 nM |  |  |
| GGGUACAUCGGAGGAUAUCAUGUAAAUACAUGAGGAUCACCCAUGUCGAUGGAGACAUCGGAGAUUGAGAAGGCCGCUGUACCG | 176 nM | 9.92 nM |  |  |
| GGGUACAUCGGAGGAUAUCAUGUAAAUACAUGAGGAUCACCCAUGUCGAUGGAGACAUCGGAGAUUGAGAAGGCCGUUGUACCG | 168 nM | 9.18 nM |  |  |
| GGGUACAUCGGAGGAUAUCAUGUAAAUACAUGAGGAUCACCCAUGUCGAUGGAGACAUCGUAGAUUGAGAAGGCCGAUGUACCG | 9.85 nM | 5.37 nM |  |  |

| Sequence | apparent Kd [1] | apparent Kd [2] | apparent Kd [3] | apparent Kd [4] |
| --- | --- | --- | --- | --- |
| GGGUACAUCGGAGGAUAUCAUGUAAAUACAUGAGGAUCACCCAUGUCGAUGGAGACUUCGGAGAUUGAGAAGGCCGAUGUACCG | 434 nM | 27.8 nM |  |  |
| GGGUACAUCGGAGGAUAUCAUGUAAAUACAUGAGGAUCACCCAUGUCGUUGGAGACAUCGGAGAUUGAGAAGGCCGAUGUACCG | 199 nM | 339 nM |  |  |
| GGGUACAUCGGAGGAUAUCAUGUAAAUACAUGAGGAUCACCCAUGUCUAUGGAGACAUCGGAGAUUGAGAAGGCCGAUGUACCG | 14.4 nM | 150 nM |  |  |
| GGGUACAUCGGAGGAUAUCAUGUAUAUACAUGAGGAUCACCCAUGUCGUACGAGAGUACGGAGAUUGAGAAGGCCGAUGUACCG | 39.4 nM | 14.4 nM |  |  |
| GGGUACCUGACAUGAGGAUCACCCAUGUCGUGCCUCUGCGGCAAGGAUAUGAUCGCUCGUGUAGGUCAGAAGGUGCCGUUGUUA | 66.2 nM | 6.7 nM |  |  |
| GGGUAGGUAGGAUAUGCGUGCAGGGUGUCUUCCAAUGAUCAACAUGAGGAUCACCCAUGUAGAAGGAUCGAGCU |  |  | 331 nM | 319 nM |
| GGGUCACAUGAGGAUCACCCAUGUGAGGAUAUGAUACUAUGUACUUCGGUACAUAGUAUCAGAAGGCACAUCCC |  |  | 19.2 nM | 35.7 nM |
| GGGUGACAUGAGGAUCACCCAUGUCAGGAUAUUGAGCUUGAGCUGAAAAGUUCGAGUUCGAGAAGGGACUGCCC |  |  | 52 nM | 229 nM |
| GGGUGGCGUAGAGGAUAUGUGUUACAUGAGGAUCACCCAUGUGCAUAUGAUGUUCGUGUGUCUGCAUAGAAGGCUACGUCGCUA | 28.3 nM | 27.6 nM |  |  |
| GGGUGGGUACAGAAGGGAGUGAUGGGUUUUUGGUUUGACAUGAGGAUCACCCAUGUUUAUCUGGUUCAGGAUAUGUAGUGGUGG | 149 nM | 97.3 nM |  |  |
| GGGUGUGAAGGAUAUACAUGAGGAUCACCCAUGUGAGAGGAGAAUGUUGAGGAGGUUGGUAGAAGGUCAGGAGG |  |  | 93.8 nM | 67.6 nM |
| GGGUUUGGAGGAUAUACAAUCCCGGGCCGAAAGGUUUGGGUACAUGAGGAUCACCCAUGUAGAAGGCCGGGCCC |  |  | 19.2 nM | 27.3 nM |
| GGGUUUGGAGGAUAUACAUGAGGAUCACCCAUGUAGGGCCCGGGUAUUCCCGGGCCCUGUAGAAGGCCGGGCCC |  |  | 14.1 nM | 16.5 nM |
| GGUACCAACACAGGAUAUGCAAUCCUUUGGGUUGCAGAAGGGUGAAAACAUGAGGAUCACCCAUGUGGUACCGGGCGUGAGCCC | 473 nM | 39.8 nM |  |  |
| GGUACCAACACAGGAUAUGCUAUCCUUUGGGUAGCAGAAGGGUGAAAACAUGAGGAUCACCCAUGUGGUACCGGGCGUGAGCCC | 519 nM | 45.4 nM |  |  |
| GGUACCCUGGUUCUUCAAAAUACAUGAGGAUCACCCAUGUACUAGGAUAUCGCGCGAACCCUCGCUGAGAAGGAGUCGAUGGGC |  |  | 22 nM | 23.4 nM |
| GGUACUCAAAGAGUACCAAAACGAACAUGAGGAUCACCCAUGUAGGAUAUGCUACUCAAAGAGUAGCAGAAGGACAUGUGCAGA |  |  | 29.6 nM | 149 nM |
| GGUACUCAAAGAGUACCAAUACGAACAUGAGGAUCACCCAUGUAGGAUAUGCUACUCAAAGAGUAGCAGAAGGACAUGUCCCUA |  |  | 13.1 nM | 35.2 nM |
| GGUACUCAAAGAGUACCAAUACGAACAUGAGGAUCACCCAUGUAGGAUAUGCUACUCAAAGAGUAGCAGAAGGACAUGUGCCUG |  |  | 17.9 nM | 95.1 nM |
| GGUACUCAAAGAGUACCAAUACGAACAUGAGGAUCACCCAUGUAGGAUAUGCUACUCGAAGAGUAGCAGAAGGACAUGUGCCUA |  |  | 16.9 nM | 113 nM |
| GGUACUCAAAGAGUACCAAUAUGAACAUGAGGAUCACCCAUGUAGGAUAUGCUACUCAAAGAGUAGCAGAAGGAUAUGUGUCUA |  |  | 19.6 nM | 21.2 nM |
